eIF4H inh: inhibitors of RNA binding by human eIF4H. Q15056. eIF4H fluorescence polarization binding assay. inhibition, % at 35 µM. 0.94% of 290,000 active. AID 2012; call rule not given here;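 also: calls also rest on retests at 20 µM and on dose response follow-up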
PABP FP inh: blocks human PABP binding to poly(A) RNA | 1% of 290,000 active | AID 2014 | calls only at 35 µM | P11940 | fluorescence polarization; call rule not given here;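 also: calls also rest on retests at 20 µM and on dose response follow-up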
PABP1 MLLE inh: blocks PAM2 peptide binding to the PABP1 MLLE domain; inhibition, % at 20 µM; AID 588489; GST-MLLE / FITC-PAM2 fluorescence polarization; P11940; 0.36% of 360,000 active; in the data active = inhibition above about 35%, passing the limit was not always enough;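 also: plate controls were DMSO wells with GST-MLLE for no effect and wells lacking GST-MLLE protein for full effect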
RBBP9 inh: human RBBP9 hydrolase inhibition; O75884; recombinant RBBP9, FP-Rh probe fluorescence polarization; inhibition, % at 7.94 µM; 0.2% of 220,000 active; AID 1515;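 active = inhibition above the campaign mean of all tested compounds plus 3 SD, cut at about 14% in these data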;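 also: plate controls were DMSO wells with RBBP9 for no effect and wells lacking RBBP9 protein for full effect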
Target sequence (O75884 whole entry, looked up): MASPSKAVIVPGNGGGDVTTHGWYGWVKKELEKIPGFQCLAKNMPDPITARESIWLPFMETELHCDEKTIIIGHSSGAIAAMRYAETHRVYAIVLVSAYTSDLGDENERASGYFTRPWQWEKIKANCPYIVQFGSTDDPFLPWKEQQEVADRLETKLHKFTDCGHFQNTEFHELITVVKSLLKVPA
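Test system: recombinant human RBBP9; Timing: 30 min then 45 min, 25 °C; Detection: fluorescence polarization; Control set: RBBP9 with DMSO as uninhibited control, no-protein wells as full inhibition; Compound dosing: one concentration, 7.94 µM nominal, 0.794% DMSO; Probe or stimulus: FP-Rh activity-based probe, 375 nM before mixing.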
TCR-CD3 inh: inhibitors of human TCR-CD3 interaction | TAMRA-labeled TCR probe fluorescence, biochemical | inhibition, % at 9.4 µM | 0.37% of 360,000 active | AID 651800;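 also: recombinant mutant TCR 2C K166C tagged with TAMRA read by polarization; 0% = receptor in buffer alone and 100% = receptor with positive control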
BSA probe FL: BSA probe counter-screen for TCR-CD3 inhibitors. shares compounds with TCR-CD3 inh. TAMRA-labeled BSA probe fluorescence counterscreen. inhibition, % at 9.4 µM. 10% of 1,200 active; in the data active = inhibition above about 23%;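 also: 0% = buffer low control and 100% = reference high control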
TCR-CD3 inh conf: TCR-CD3 interaction inhibition, confirmation | shares compounds with TCR-CD3 inh | TAMRA-labeled TCR probe fluorescence binding assay | inhibition, % at 9.4 µM | 48% of 1,200 active | AID 652036
Numbers without * were called inactive. Only some compounds are listed: those with a hit (about 1.6% of all), similar ones and a draw of the others. Rule as the data show it, unless noted: active = inhibition above about 19%; inactive = the rest.

O=C1C(=Cc2cn(-c3ccccc3)nc2-c2ccc(OCc3ccccc3)cc2)SC(=S)N1CCS(=O)(=O)O was read as PABP1 MLLE inh -6, TCR-CD3 inh 26*, BSA probe FL 1 and TCR-CD3 inh conf 19*.
COCCCNC(=O)C[C@H]1C[C@@]2(C(=O)OC)C(=C[C@H](C(C)C)O[C@@H]2C2CC2)N(Cc2ccccc2)C1=O was read as TCR-CD3 inh 4.
Screening C/C(=N\OCc1nc2ccccc2c(=O)n1/N=C/c1cc(C)cc([N+](=O)[O-])c1O)c1ccccc1 returned eIF4H inh 30, PABP FP inh inactive, PABP1 MLLE inh 0, RBBP9 inh -2, TCR-CD3 inh 39*, BSA probe FL -6 and TCR-CD3 inh conf 50*.
Screening COC(=O)CCN(C(=O)c1ccc(N2CCCCC2)c([N+](=O)[O-])c1)c1ccccn1 returned eIF4H inh -6, PABP FP inh inactive, PABP1 MLLE inh -3, RBBP9 inh 0, TCR-CD3 inh 77*, BSA probe FL 1 and TCR-CD3 inh conf 2.
For O=C(Cc1c[nH]c2ccccc12)Nc1ccc(Nc2cccnc2)c(-c2ccc(-c3ccccc3)cc2F)c1 the results were TCR-CD3 inh 0.
For Cc1ccc(-c2onc3ccc(Cl)cc23)cc1 the results were eIF4H inh -3, PABP FP inh inactive, PABP1 MLLE inh 9, RBBP9 inh 0 and TCR-CD3 inh 2.
Screening CCc1ccc(N2CC(C(=O)N/N=C/c3cc([N+](=O)[O-])ccc3O)CC2=O)cc1 (stereo not given) returned eIF4H inh 7, PABP FP inh inactive, PABP1 MLLE inh -9, RBBP9 inh 2, TCR-CD3 inh 31*, BSA probe FL -9 and TCR-CD3 inh conf 26*.
For COC(=O)C1=C(C)N(Cc2ccccc2C(F)(F)F)C(=NCc2cc(OC)c(OC)c(OC)c2)NC1c1cccc(C(F)(F)F)c1 (stereo not given) the results were TCR-CD3 inh 1.
CCCCCCCCN1C(=O)[C@@H](CC(=O)NCCc2ccccc2OC)C[C@@]2(C(=O)OC)C1=C[C@H](C1CCCC1)O[C@@H]2C was read as TCR-CD3 inh -2.
Screening Cc1nn(CC(=O)NC2CCS(=O)(=O)C2)c(C)c1[N+](=O)[O-] (stereo not given) returned PABP1 MLLE inh 3, TCR-CD3 inh 27*, BSA probe FL 3 and TCR-CD3 inh conf -1.
For CCn1c(=O)c(-c2cc(=O)[nH][nH]2)c(O)c2ccccc21 the results were eIF4H inh 5, PABP FP inh inactive, PABP1 MLLE inh 5, RBBP9 inh 1 and TCR-CD3 inh 12.
O=C(NC(=S)Nc1cccc(F)c1)c1cccc([N+](=O)[O-])c1 was read as eIF4H inh 5, PABP FP inh inactive, PABP1 MLLE inh 37, RBBP9 inh -1 and TCR-CD3 inh -4.
CC1(C)CC2CC(C)(CN2S(=O)(=O)c2ccc(C(=O)Nc3cccc(S(=O)(=O)N4CCOCC4)c3)cc2)C1 (stereo not given) was read as eIF4H inh -2, PABP FP inh inactive, PABP1 MLLE inh -13, RBBP9 inh -56, TCR-CD3 inh 35*, BSA probe FL 5 and TCR-CD3 inh conf 29*.
For C/C=C/C=C/C(=O)c1cc(C)c(OC(=O)CNC(=O)OC(C)(C)C)c(C)c1O the results were TCR-CD3 inh 2.
For Cc1cc([N+](=O)[O-])cc(/C=N/n2c(C)nc3ccccc3c2=O)c1O the results were eIF4H inh 8, PABP FP inh inactive, PABP1 MLLE inh -14, RBBP9 inh -4, TCR-CD3 inh 45*, BSA probe FL -15 and TCR-CD3 inh conf 45*.
CN(C)c1cccc2c(S(=O)(=O)NCC3CCN(C(=O)C(=O)c4cc5ccccc5o4)CC3)cccc12 was read as TCR-CD3 inh -1.
O=C(COC(=O)c1ccc(OC(F)F)cc1)Nc1cccc(S(=O)(=O)NC2=NCCC2)c1 was read as PABP1 MLLE inh 5, TCR-CD3 inh 40*, BSA probe FL 3 and TCR-CD3 inh conf -1.
Screening O=C(CCC(=O)N/N=C/c1cc(Cl)cc(Cl)c1O)NCc1ccccc1 returned eIF4H inh 5, PABP FP inh inactive, PABP1 MLLE inh 1, RBBP9 inh -6, TCR-CD3 inh 21*, BSA probe FL 11 and TCR-CD3 inh conf 23*.
For CSC1=C(C#N)C(=O)NC(c2ccccc2O)S1 (stereo not given) the results were eIF4H inh 1, PABP FP inh inactive, PABP1 MLLE inh 31, RBBP9 inh 1 and TCR-CD3 inh -1.
`Cc1ccc(Cc2c(-c3cccc(Br)c3)nc3ccc(C)cn23)cc1` gave TCR-CD3 inh 77*, BSA probe FL -9 and TCR-CD3 inh conf -1.
O=C(O)CCCCCn1c(SCC(=O)c2ccc(O)c(O)c2)nc2ccsc2c1=O was read as eIF4H inh 30, PABP FP inh inactive, PABP1 MLLE inh 10, RBBP9 inh -13, TCR-CD3 inh 25*, BSA probe FL -6 and TCR-CD3 inh conf 25*.
O=C(CCCN1C(=O)/C(=C\c2cccs2)SC1=S)Nc1cccc(C(=O)O)c1 was read as eIF4H inh 7, PABP FP inh inactive, PABP1 MLLE inh 4, RBBP9 inh -1 and TCR-CD3 inh 3.
`COCCN1Cc2cc(C(=O)OC)c3c(c2C1=O)c1cc(OC)ccc1n3S(=O)(=O)c1ccc(F)cc1` gave TCR-CD3 inh -1.
For NC(=O)CCC1NC(=S)N(Cc2ccccc2)C1=O (stereo not given) the results were eIF4H inh -5, PABP FP inh inactive, PABP1 MLLE inh -17, RBBP9 inh -6, TCR-CD3 inh 34*, BSA probe FL 13 and TCR-CD3 inh conf 45*.
Screening C=CCNC(=S)NNC(=O)c1cccn(Cc2cccc(Cl)c2)c1=O returned eIF4H inh -8, PABP FP inh inactive, PABP1 MLLE inh -34, RBBP9 inh -6, TCR-CD3 inh 27*, BSA probe FL -4 and TCR-CD3 inh conf 25*.
For CCCC(C)C(=O)NC1CCCCN(C)C1=O (stereo not given) the results were TCR-CD3 inh -3.
Screening CCc1ccc(N=C2NC(=O)/C(=C/c3cc(OC)c(OC)c(OC)c3)S2)cc1 returned eIF4H inh 4, PABP FP inh inactive, PABP1 MLLE inh -4 and TCR-CD3 inh 1.
`CC(C)C(=O)Nc1ccc(C(=O)NNC(=S)NC(=O)c2ccccc2[N+](=O)[O-])cc1` gave eIF4H inh 3, PABP FP inh inactive, PABP1 MLLE inh 25, RBBP9 inh 3, TCR-CD3 inh 26*, BSA probe FL -1 and TCR-CD3 inh conf 33*.

Bioassay records as filed in PubChem BioAssay.
